Assay results published in ChEMBL document CHEMBL4038327, “Inhibitory Kappa B Kinase α (IKKα) Inhibitors That Recapitulate Their Selectivity in Cells against Isoform-Related Biomarkers” (J Med Chem, 2017).

Experiments:
[1] = molecular target: T1, Inhibitor of nuclear factor kappa-B kinase subunit alpha (Homo sapiens, UniProt O15111); experiment: Inhibition of recombinant human N-terminal GST-tagged IKKalpha (1 to 745 residues) expressed in baculovirus expression system using biotinylated IkBalpha as substrate after 60 mins by DELFIA
T1 sequence (O15111 whole entry): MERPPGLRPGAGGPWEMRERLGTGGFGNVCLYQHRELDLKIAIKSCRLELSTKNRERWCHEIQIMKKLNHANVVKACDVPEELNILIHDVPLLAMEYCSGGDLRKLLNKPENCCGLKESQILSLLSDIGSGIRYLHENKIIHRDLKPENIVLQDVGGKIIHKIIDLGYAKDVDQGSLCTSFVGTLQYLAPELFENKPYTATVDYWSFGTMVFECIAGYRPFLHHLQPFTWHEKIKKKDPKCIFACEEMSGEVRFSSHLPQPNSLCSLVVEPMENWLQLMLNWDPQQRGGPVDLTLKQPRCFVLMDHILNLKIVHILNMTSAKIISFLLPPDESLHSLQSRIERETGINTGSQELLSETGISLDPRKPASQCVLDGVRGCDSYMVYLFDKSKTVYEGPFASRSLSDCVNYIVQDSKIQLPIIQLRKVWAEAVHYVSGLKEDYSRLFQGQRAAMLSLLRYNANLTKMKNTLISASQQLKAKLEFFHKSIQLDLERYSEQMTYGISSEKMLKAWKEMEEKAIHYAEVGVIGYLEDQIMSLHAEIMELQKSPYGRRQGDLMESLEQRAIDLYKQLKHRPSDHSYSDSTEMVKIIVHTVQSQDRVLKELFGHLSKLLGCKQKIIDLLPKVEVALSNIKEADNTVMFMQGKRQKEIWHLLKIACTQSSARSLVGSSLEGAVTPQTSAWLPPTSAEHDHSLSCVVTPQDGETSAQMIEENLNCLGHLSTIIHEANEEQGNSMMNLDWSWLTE

[2] = molecular target: T2, Inhibitor of nuclear factor kappa-B kinase subunit beta (Homo sapiens, UniProt O14920); experiment: Inhibition of recombinant full length human IKKbeta expressed in baculovirus infected sf9 insect cells using biotinylated IkBalpha as substrate after 60 mins by DELFIA
T2 sequence (O14920 whole entry): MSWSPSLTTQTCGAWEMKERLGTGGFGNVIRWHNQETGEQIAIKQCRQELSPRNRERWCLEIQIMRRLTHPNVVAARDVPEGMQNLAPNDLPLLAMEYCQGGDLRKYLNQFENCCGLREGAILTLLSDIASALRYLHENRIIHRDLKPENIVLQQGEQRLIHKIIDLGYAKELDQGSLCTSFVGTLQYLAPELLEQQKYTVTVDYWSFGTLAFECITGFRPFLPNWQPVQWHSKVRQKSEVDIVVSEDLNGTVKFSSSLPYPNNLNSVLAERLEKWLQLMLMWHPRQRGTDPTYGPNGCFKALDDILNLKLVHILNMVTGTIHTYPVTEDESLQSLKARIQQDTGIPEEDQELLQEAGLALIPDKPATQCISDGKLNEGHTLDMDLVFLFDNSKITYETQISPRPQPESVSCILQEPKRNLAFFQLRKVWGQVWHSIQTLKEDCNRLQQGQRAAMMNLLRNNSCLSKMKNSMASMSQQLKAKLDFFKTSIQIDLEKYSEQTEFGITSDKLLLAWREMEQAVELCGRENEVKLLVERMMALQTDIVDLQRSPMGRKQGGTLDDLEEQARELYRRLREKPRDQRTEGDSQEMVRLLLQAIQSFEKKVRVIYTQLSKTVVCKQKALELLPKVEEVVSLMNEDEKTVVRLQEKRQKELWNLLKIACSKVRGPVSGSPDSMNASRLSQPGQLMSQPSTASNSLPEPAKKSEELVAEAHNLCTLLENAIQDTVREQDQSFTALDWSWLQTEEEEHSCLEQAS
Outline: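 Recombinant IKKβ (37 nM) was incubated with biotinylated IκB-α (Ser32) peptide (0.375 μM) and 40 μM ATP in Tris-HCl pH 7.5 with MgCl2, EDTA, DTT and BSA for 60 min at 30 °C. The reaction was quenched with EDTA and captured on streptavidin. Detection used anti-phospho-IκBα (Ser32/36) mAb plus Eu-anti-mouse IgG, read by time-resolved fluorescence (340/615 nm). Apparent Ki was obtained via Cheng–Prusoff, n=3.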

[3] = molecular target: T1, Inhibitor of nuclear factor kappa-B kinase subunit alpha; experiment: (§1) Inhibition of IKKalpha in human U2OS cells assessed as decrease in FCS induced p100 phosphorylation at ser866/870 residues preincubated for 1 hr followed by FCS stimulation for 4 hrs by Western blot analysis; type: cell-based
Outline: (§2)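 U2OS cells were grown in McCoy's 5A medium at 37 °C under 5% CO2 and made quiescent by 24 h serum deprivation. They were then pretreated with compound before agonist stimulation in serum-free medium. Phospho-p100, IκBα levels and phospho-p65 (Ser536) were assessed by Western blot.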

[4] = molecular target: T3, Inhibitor of nuclear factor kappa-B kinase subunit alpha (Homo sapiens) (UniProt O15111); experiment: as §1; type: cell-based; outline: as §2
T3 sequence (whole entry): T1 sequence (O15111 whole entry)

[5] = molecular target: T2, Inhibitor of nuclear factor kappa-B kinase subunit beta; experiment: Inhibition of IKKbeta in human U2OS cells assessed as decrease in TNFalpha induced p65 phosphorylation at ser536 residues at 100 uM preincubated for 1 hr followed by TNFalpha stimulation for 30 mins by Western blot analysis; type: cell-based; conditions: 0.5 h; outline: as §2

Ki [1]: 80 nM | Ki [2]: 1000 nM | IC50 [3]: 5800 to 8800 nM | inhibition [4]: Dose-dependent effect | inhibition (INH) [5]: Active
SMILES: N#Cc1c[nH]c2nc(N)nc(-c3ccc(S(N)(=O)=O)cc3)c12
